The results in this text go back to ChEMBL document CHEMBL1154772, “Synthesis and in vitro evaluation of N-substituted maleimide derivatives as selective monoglyceride lipase inhibitors” (J Med Chem, 2009).

By inhibition is commonly meant the relative decrease from the control value, in per cent. A higher inhibition goes with strong suppression. The term pIC50 denotes the negative decadic logarithm of the IC50, by convention in mol/L.

Experiment [1] has as its target T1, Monoglyceride lipase (Homo sapiens) (UniProt Q99685).
T1 sequence (whole entry): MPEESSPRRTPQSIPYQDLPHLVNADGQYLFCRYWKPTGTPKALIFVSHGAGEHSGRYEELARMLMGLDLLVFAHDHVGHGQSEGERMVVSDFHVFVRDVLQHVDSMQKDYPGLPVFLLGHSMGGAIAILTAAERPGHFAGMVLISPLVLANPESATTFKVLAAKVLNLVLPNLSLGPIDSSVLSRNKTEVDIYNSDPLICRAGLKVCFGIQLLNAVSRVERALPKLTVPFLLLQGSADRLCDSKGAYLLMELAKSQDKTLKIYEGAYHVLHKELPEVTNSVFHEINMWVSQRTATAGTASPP
The experiment is described as follows: Inhibition of [3H]2-OG binding to human MGL at 20 times IC50 treated for 1 hr before addition of 2-OG by liquid scintillation counting.

Experiment [2] deals with T2, Monoglyceride lipase (Homo sapiens, UniProt Q99685).
T2 sequence (Q99685 whole entry): T1 sequence (whole entry)
In words: Inhibition of human MGL. In short, it runs like this: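 Purified recombinant human MGL (5 ng) in 50 mM Tris pH 8.0, 0.1% BSA with compound or DMSO vehicle. [3H]-2-OG (10 μM) hydrolysis run 10 min at 37 °C, stopped with ice-cold methanol-chloroform 1:1. Aqueous-phase radioactivity read by liquid scintillation, no-enzyme blanks subtracted.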

The species named for a further experiment is Homo sapiens. The experiment is described as follows: Selectivity ratio of IC50 for human FAAH to IC50 for human MGL. In short, it runs like this: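 Ratio of IC50 against human FAAH ([3H]anandamide hydrolysis) to IC50 against purified human MGL ([3H]-2-OG hydrolysis), each from three independent experiments in duplicate.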
Experiment [3] concerns the target T1, Monoglyceride lipase (Homo sapiens). In words: Displacement of [3H]2-OG from human MGL at 16 uM treated for 15 mins before addition of 2-OG by liquid scintillation counting. In short, it runs like this:
(§1)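 Purified recombinant human MGL (5 ng, 50 mM Tris pH 8.0, 0.1% BSA) preincubated with inhibitor (16 μM or 2 μM) at room temperature for 0, 15 or 30 min. Then [3H]-2-OG (10 μM final) added, 10 min at 37 °C. Stopped with ice-cold methanol-chloroform 1:1, centrifuged, aqueous-phase radioactivity counted by liquid scintillation. No-enzyme blanks subtracted. Mean of three experiments in duplicate.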
Background: In a radioligand displacement assay an active substance lowers the binding of a labelled ligand.

The target of experiment [4] is T3, Fatty-acid amide hydrolase 1 (Homo sapiens, UniProt O00519).
T3 sequence (O00519 whole entry): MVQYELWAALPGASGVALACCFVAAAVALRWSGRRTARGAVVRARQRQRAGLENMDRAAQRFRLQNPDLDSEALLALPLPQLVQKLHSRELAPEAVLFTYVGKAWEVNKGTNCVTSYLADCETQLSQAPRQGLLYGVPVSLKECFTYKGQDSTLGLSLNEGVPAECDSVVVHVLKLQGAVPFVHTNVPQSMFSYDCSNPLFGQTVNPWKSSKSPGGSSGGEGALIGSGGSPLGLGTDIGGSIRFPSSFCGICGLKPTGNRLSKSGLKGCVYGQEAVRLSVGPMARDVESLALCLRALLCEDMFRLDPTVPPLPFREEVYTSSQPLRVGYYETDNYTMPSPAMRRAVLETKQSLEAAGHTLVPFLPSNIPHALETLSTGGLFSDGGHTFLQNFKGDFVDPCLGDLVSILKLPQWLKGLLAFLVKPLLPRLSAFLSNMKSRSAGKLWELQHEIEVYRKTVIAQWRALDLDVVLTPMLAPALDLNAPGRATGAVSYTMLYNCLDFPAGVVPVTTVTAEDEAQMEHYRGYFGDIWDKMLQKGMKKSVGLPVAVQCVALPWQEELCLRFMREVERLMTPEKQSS
In words: Displacement of [3H]ethanolamine from human recombinant FAAH by liquid scintillation counting. The method in brief: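 Recombinant human FAAH in Tris-HCl pH 7.4 added on ice to compound or DMSO. [3H]anandamide (2 μM final) in Tris-HCl with 0.1% BSA, 10 min at 37 °C. Stopped on ice with methanol-chloroform 1:1, centrifuged 850g 5 min 4 °C. Released [3H]ethanolamine in aqueous layer counted by scintillation, buffer blanks subtracted. Three independent experiments in duplicate; 1 mM single-point where no IC50.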

The target in experiment [5] is T2, Monoglyceride lipase. The experiment is described as follows: Displacement of [3H]2-OG from human MGL by liquid scintillation counting. The method in brief: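 Purified recombinant human MGL (5 ng) in 50 mM Tris pH 8.0, 0.1% BSA with compound or DMSO vehicle. [3H]-2-OG (10 μM) hydrolysis run 10 min at 37 °C, stopped with ice-cold methanol-chloroform 1:1. Aqueous-phase radioactivity read by liquid scintillation, no-enzyme blanks subtracted. IC50 from three independent experiments in duplicate; single-point inhibition at 1 mM where no IC50.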

Experiment [6] deals with T1, Monoglyceride lipase (Homo sapiens). The experiment is described as follows: Displacement of [3H]2-OG from human MGL at 16 uM treated for 30 mins before addition of 2-OG by liquid scintillation counting. In short, it runs like this:
as §1

The target is the same in experiment [7]. The experiment is described as follows: Inhibition of [3H]2-OG binding to human MGL at 40 times IC50 treated for 1 hr before addition of 2-OG by liquid scintillation counting.
Experiment [8] has as its target T3, Fatty-acid amide hydrolase 1. In words: Inhibition of human FAAH. In short, it runs like this: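 Recombinant human FAAH in Tris-HCl pH 7.4 added on ice to compound or DMSO. [3H]anandamide (2 μM final) in Tris-HCl with 0.1% BSA, 10 min at 37 °C. Stopped on ice with methanol-chloroform 1:1, centrifuged 850g 5 min 4 °C. Released [3H]ethanolamine in aqueous layer counted by scintillation, buffer blanks subtracted.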

Experiment [9] addresses T1, Monoglyceride lipase (Homo sapiens). In words: Displacement of [3H]2-OG from human MGL at 2 uM treated for 15 mins before addition of 2-OG by liquid scintillation counting. The method in brief:
as §1

For experiment [10] the target is unchanged. In words: Displacement of [3H]2-OG from human MGL at 2 uM treated for 30 mins before addition of 2-OG by liquid scintillation counting. In short, it runs like this: as §1

Molecules are shown by their SMILES. pIC50: −log10 of the molar value. The source made the active and inactive calls. No cut-off for these calls is given here.

In the case of `CCCCC/C=C\C/C=C\C/C=C\C/C=C\CCCC(=O)C(F)(F)F` [ARACHIDONYL TRIFLUOROMETHYLKETONE], the inhibition in experiment [1] is 26%. The compound also gave a pIC50 against Monoglyceride lipase [2] of 5.20. The Ratio IC50 in the experiment listed under Homo sapiens was 0.002.

Regarding `O=C1C=CC(=O)N1c1ccccc1`, the result in experiment [3] and in experiment [6] was Active. Moreover, the pIC50 in experiment [4] was 3.64; on Monoglyceride lipase [5] it was 4.80.

As to `CCCCC/C=C\C/C=C\C/C=C\C/C=C\CCCCN1C(=O)C=CC1=O`, the inhibition in experiment [7] is 69%. Besides, the negative logarithm of the IC50 (pIC50) against Monoglyceride lipase [2] is 5.95; in experiment [8], 5.66. Besides, in the experiment filed under Homo sapiens, the Ratio IC50 came out at 1.95.

Regarding `O=C1C=CC(=O)N1Cc1ccc(CN2C(=O)C=CC2=O)cc1`, the inhibition in [7] is 69%. The pIC50 in experiment [4] is 4.78; at Monoglyceride lipase [5] it was 5.77. The result in experiment [9] and in [10] was Active. Moreover, in the experiment listed under Homo sapiens, the Ratio IC50 is 10.

In turn, `O=C(Nc1cccc(-c2ccccc2)c1)OC1CCCCC1` showed a pIC50 in experiment [8] of 5.25. The Ratio IC50 in the experiment listed under Homo sapiens was determined as 0.57.
